Compound activity deposited in PubChem BioAssay by several laboratories.
PDI inh – inhibitors of human PDI, primary screen, biochemical, turbidity, single point, plate reader | AID 588391, 2011 | actives 0.052% (n = 350,000) | Protein disulfide-isomerase (Homo sapiens), P07237 | PDI insulin aggregation turbidity, A650, 90 min | inhibition, % at 10 µM;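 active means mean inhibition across replicates of 30% or more, whatever share of single replicates reach that level; inconclusive means mean inhibition below 30% while every single replicate reaches 30%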
Target sequence (P07237 whole entry, looked up): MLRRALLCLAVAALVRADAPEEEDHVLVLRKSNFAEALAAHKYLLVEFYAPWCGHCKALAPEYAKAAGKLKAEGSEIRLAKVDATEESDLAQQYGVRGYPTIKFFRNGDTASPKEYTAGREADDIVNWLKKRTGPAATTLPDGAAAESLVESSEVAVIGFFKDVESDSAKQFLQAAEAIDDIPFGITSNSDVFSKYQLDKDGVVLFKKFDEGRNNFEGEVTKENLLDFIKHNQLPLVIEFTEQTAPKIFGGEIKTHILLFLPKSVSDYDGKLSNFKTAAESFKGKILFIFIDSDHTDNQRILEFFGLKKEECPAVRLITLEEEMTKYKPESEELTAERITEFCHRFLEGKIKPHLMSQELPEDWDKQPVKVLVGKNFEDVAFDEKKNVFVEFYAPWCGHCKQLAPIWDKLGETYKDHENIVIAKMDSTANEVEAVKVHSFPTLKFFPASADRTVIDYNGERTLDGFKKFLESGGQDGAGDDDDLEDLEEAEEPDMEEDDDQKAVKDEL
TbMetRS inhib – T. brucei MetRS inhibitors, primary screen, biochemical, luminescence. methionyl-tRNA synthetase (Trypanosoma brucei brucei). purified T. brucei MetRS, ATP depletion, Kinase-Glo luminescence. inhibition, % at 11.9 µM. actives 0.4% (n = 360,000). AID 624268, 2012;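 active means inhibition above a per-plate cutoff of the control wells' mean inhibition plus 3 SD, cut at about 5.5% in these data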
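Test system – parasite MetRS enzyme · Reagent – substrates ATP, L-methionine and bulk Escherichia coli tRNA · Doses – 11.9 µM compound single dose, 0.9% DMSO · Times – 15 min enzyme-compound preincubation, 2 h reaction, 10 min detection, 25 °C · Signal – Kinase-Glo luminescence, ATP depletion format · Controls – DMSO-only wells as low control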
ERp5 block – inhibitors of ERp5-driven insulin aggregation, primary screen, biochemical, turbidity, absorbance 650 nm, single point. Protein disulfide-isomerase A6 (Homo sapiens), Q15084. 90 min. actives 0.05% (n = 350,000). AID 651711, 2012. inhibition, % at 9.99 µM;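 active means mean replicate inhibition above about 25%, with every replicate also reaching it, limit read from the data, passing the limit was not always enough; inconclusive means only one of those two criteria met; inactive means neither criterion met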
Tb MetRS conf – T. brucei MetRS inhibitors, confirmation, biochemical, luminescence; actives 93% (n = 1,400); shares compounds with TbMetRS inhib; inhibition, % at 11.9 µM; T. brucei MetRS enzyme, luminescence (ATP depletion); AID 624412, 2012; in the data active means inhibition above about 7%
Jurkat cytotox – Jurkat T cell cytotoxicity, cytotoxicity control for T. brucei MetRS inhibitor project, luminescence, high throughput; actives 12% (n = 1,400); AID 624413, 2012; inhibition, % at 8.3 µM; shares compounds with TbMetRS inhib; Jurkat cells viability, ATP luminescence; in the data active means inhibition above about 15%
TbMetRS FP orth – T. brucei MetRS inhibitors, orthogonal assay for T. brucei MetRS inhibitor project, biochemical, fluorescence polarization. shares compounds with TbMetRS inhib. purified T. brucei MetRS. inhibition, % at 11.9 µM. actives 44% (n = 1,400); in the data active means inhibition above about 17%
Of the large screens only hits and unclear results are named; the others gave an inactive call (follow-up assays come after a bar, where shown). The list is not random: actives were taken first. Their share in the collection is about 0.4%.

Cc1ccc(C)c(NC(=O)CN(C)C(=O)c2ccc(-n3cncn3)c([N+](=O)[O-])c2)c1	none
O=c1c2cc(N3CCOCC3)ccc2[nH]c(=S)n1Cc1ccco1	none (no result: ERp5 block)
O=S(=O)(c1ccccc1)c1nc(Nc2cccc(O)c2)sc1Cl	TbMetRS inhib 10.5 (no result: ERp5 block) | Tb MetRS conf 19.6 | Jurkat cytotox 18.4 | TbMetRS FP orth inactive
Cc1noc(C)c1S(=O)(=O)Nc1ccc2c(c1)C(=O)N([C@H](C)CO)C[C@@H](C)[C@@H](CN(C)C(=O)c1ccccc1)OCCCC[C@@H](C)O2	none (no result: PDI inh, TbMetRS inhib)
CCCCn1c(NC(=O)c2ccccc2)c(C#N)c2nc3ccccc3nc21	TbMetRS inhib 10.6 (no result: ERp5 block) | Tb MetRS conf 15.3 | Jurkat cytotox inactive | TbMetRS FP orth inactive
CCOc1ccc(NC(=S)NCCCc2ccccc2)cc1	none
C[C@H](CO)N1C[C@H](C)[C@H](CN(C)S(=O)(=O)c2ccc(Cl)cc2)Oc2c(NC(=O)Nc3ccc(F)cc3)cccc2C1=O	none (no result: PDI inh, TbMetRS inhib)
O=c1c(Cc2ccc(F)cc2)c(O)ccn1Cc1ccc(Cl)cc1Cl	none (no result: ERp5 block)
C[C@H](CO)N1C[C@H](C)[C@H](CN(C)C(=O)Nc2cccc3ccccc23)Oc2c(NS(=O)(=O)c3cn(C)cn3)cccc2C1=O	none (no result: PDI inh, TbMetRS inhib)
O=C(Cn1cnnn1)NCCc1ccc(Cl)cc1Cl	TbMetRS inhib 9.4 | Tb MetRS conf 17.6 | Jurkat cytotox inactive | TbMetRS FP orth inactive
Cc1nn(CC(=O)NCCc2ccc(Cl)cc2Cl)c(C)c1[N+](=O)[O-]	TbMetRS inhib 16.1 | Tb MetRS conf 33.4 | Jurkat cytotox inactive | TbMetRS FP orth inactive
Cc1ccc2nc(SC(C)C(=O)NC3CCCC3)[nH]c2c1 (configuration not stated)	none
COc1ccc(NC(=O)CC2C(=O)N(C)C(=S)N2Cc2ccc3c(c2)OCO3)cc1 (configuration not stated)	none (no result: ERp5 block)
Fc1cccc(CSc2nc3ncc(Cl)cc3[nH]2)c1	TbMetRS inhib 6.4 | Tb MetRS conf 7.3 | Jurkat cytotox inactive | TbMetRS FP orth inactive
Cc1cc(SCC(=O)N/N=C/c2ccc(O)c(O)c2)c(C)cc1Br	TbMetRS inhib 41 (no result: ERp5 block) | Tb MetRS conf 82 | Jurkat cytotox 15 | TbMetRS FP orth 56
Cc1cccc(N(CC(=O)NC(C)(C)C)C(=O)CS(=O)CC(=O)Nc2ccc3c(c2)OCO3)c1 (configuration not stated)	none
O=C(N[C@@H]1CC[C@@H](CC(=O)N2CCOCC2)O[C@@H]1CO)c1ccccn1	none (no result: PDI inh, TbMetRS inhib)
CCCn1ccc(O)c(Cc2ccc(Cl)cc2)c1=O	none
Cc1cc(SCC(=O)N/N=C/c2ccc(O)c(O)c2)nc2ccccc12	none
O=C(Nc1ccccc1)N1CCCCN2[C@H](CO)[C@H](c3ccc(C4=CCCCC4)cc3)[C@@H]2C1	none (no result: PDI inh, TbMetRS inhib)
COc1cc(OC)c(CNS(=O)(=O)c2ccc(Br)cc2)c(OC)c1	none (no result: PDI inh, TbMetRS inhib)
Cc1ccc(S(=O)(=O)N(C)C[C@@H]2Oc3c(NC(=O)NC4CCCCC4)cccc3C(=O)N([C@H](C)CO)C[C@H]2C)cc1	none (no result: PDI inh, TbMetRS inhib)
CC1(C)CC[C@]2(C(=O)O[C@@H]3O[C@H](CO)[C@@H](O)[C@H](O)[C@H]3O)CC[C@]3(C)C(=CCC4[C@@]5(C)CC[C@H](O[C@@H]6O[C@H](C(=O)O)[C@@H](O[C@H]7OC[C@@H](O)[C@@H](O)[C@@H]7O)[C@H](O)[C@H]6O)C(C)(C)C5CC[C@]43C)[C@@H]2C1 (some centres not stated)	none
CC(O)CNc1nc2ccccc2n1-c1ncnc2sc3c(c12)CCC3 (configuration not stated)	TbMetRS inhib 9.3 (no result: ERp5 block) | Tb MetRS conf 16 | Jurkat cytotox inactive | TbMetRS FP orth inactive
Cc1ccc(NC(=O)c2ccc(-n3cccn3)c([N+](=O)[O-])c2)cc1C	none (no result: ERp5 block)
O=C(Cn1c(NCCCO)nc2ccccc21)c1ccc([N+](=O)[O-])cc1	none
O=C(C1CC1)N1C[C@H]2[C@@H](c3ccccc31)[C@@H](CO)N2C(=O)c1cccc(F)c1	none (no result: PDI inh, TbMetRS inhib)
COc1ccc2[nH]c(=O)c(CN(C(=O)NC3CCCCC3)C3CCCCC3)cc2c1	TbMetRS inhib 7.0 | Tb MetRS conf 37 | Jurkat cytotox 18 | TbMetRS FP orth inactive
COc1ccc2c3c([nH]c2c1)[C@H](CO)N(C(=O)c1ccc(F)cc1)CC31CCN(C(=O)Nc2ccc(F)cc2)CC1	none (no result: PDI inh, TbMetRS inhib)
Cc1ccccc1CSCCNC(=S)Nc1ccccc1	none
CO[C@H]1CN(C)C(=O)c2cc(NC(=O)C3CC3)ccc2OC[C@H](C)N(C)C[C@@H]1C	none (no result: PDI inh, TbMetRS inhib)
COc1ccccc1C#Cc1ccc([C@H]2[C@@H](CO)N3CCCCN(C(=O)C4CCCC4)C[C@@H]23)cc1	none (no result: PDI inh, TbMetRS inhib)
Nc1ccccc1Nc1cc(-c2ccccc2)nn1-c1ccccc1	ERp5 block inconclusive
C[C@@H]1CCCCO[C@@H](CN(C)S(C)(=O)=O)[C@@H](C)CN([C@H](C)CO)C(=O)c2cc(NC(=O)Nc3ccc4c(c3)OCO4)ccc2O1	none (no result: PDI inh, TbMetRS inhib)
O=C(CCN1CCCCC1)NCC[C@@H]1CC[C@@H](NC(=O)C2CCCCC2)[C@@H](CO)O1	none (no result: PDI inh, TbMetRS inhib)
O=C(CSc1nc2ccccc2[nH]1)NCc1ccc2c(c1)OCO2	TbMetRS inhib 28.4 (no result: ERp5 block) | Tb MetRS conf 43.0 | Jurkat cytotox inactive | TbMetRS FP orth 19.7
O=C(NNC(=O)c1cc(-c2cccnc2)nc2ccccc12)Nc1ccc(Cl)cc1	TbMetRS inhib 20 | Tb MetRS conf 31 | Jurkat cytotox inactive | TbMetRS FP orth 22
O=C(C[C@H]1C[C@H]2c3cc(NC(=O)Nc4ccc(C(F)(F)F)cc4)ccc3O[C@H]2[C@H](CO)O1)NCc1cc(F)ccc1F	none (no result: PDI inh, TbMetRS inhib)
CC(C)NC(=O)c1ccccc1-c1ccccc1	none
CCN1C(=O)C(CC(=O)Nc2ccc(OC)cc2)N(CCCN2CCN(c3ccc(F)cc3)CC2)C1=S (configuration not stated)	none
COc1ccc(-c2nc(CS(=O)(=O)CC(=O)Nc3ccc(Cl)cc3)c(C)o2)cc1	TbMetRS inhib 12.2 (no result: PDI inh) | Tb MetRS conf 34.2 | Jurkat cytotox 45.9 | TbMetRS FP orth 26.0
C[C@@H]1CCCCO[C@H](CN(C)C(=O)Nc2ccc(C(F)(F)F)cc2)[C@H](C)CN([C@H](C)CO)C(=O)c2cc(NC(=O)Nc3cccc4ccccc34)ccc2O1	none (no result: PDI inh, TbMetRS inhib)
Cc1ccc(NC(=O)CS(=O)CC(=O)Nc2ccc3c(c2)OCO3)cc1Cl (configuration not stated)	TbMetRS inhib 9.8 (no result: ERp5 block) | Tb MetRS conf 12.4 | Jurkat cytotox inactive | TbMetRS FP orth inactive
Cc1ccc(C(=O)NNC(=O)c2ccc(-n3cncn3)c([N+](=O)[O-])c2)cc1	TbMetRS inhib 11 | Tb MetRS conf 41 | Jurkat cytotox inactive | TbMetRS FP orth 20
